In the library only some 2.3% were active in any assay of this set; here they are far more common.
MEKK2 mut-MEK5 – MEK5 binding signal on mutant MEKK2 PB1, primary screen, biochemical, multiplex bead flow cytometry, Alexa488-MEK5; 0.35% of 290,000 active; Alexa488-MEK5 binding to MEKK2 mutant; percent response, % at 10 µM; in the data active means percent response above about 24%, passing the limit was not always enough
MEKK2wt PB1 HTS – modulators of MEK5 binding to wildtype MEKK2, primary screen, biochemical, multiplex bead flow cytometry, Alexa488-MEK5 | binding response (% of control), % at 10 µM | Mitogen-activated protein kinase kinase kinase 2 (Homo sapiens), Q9Y2U5 | Alexa488-MEK5 binding to MEKK2 WT; actives lie on both sides | 1.1% of 290,000 active; in the data active means binding response below about 67% or above about 130%
Arr AP2 block – inhibitors of beta-arrestin/AP2 binding, primary screen, biochemical, GPCR trafficking, flow cytometry; beta-arrestin 1 C-terminal peptide binding to AP2 beta2-adaptin appendage (human); FITC-arrestin peptide / GST-AP2 beads; AP2 beta2 appendage carries R879A mutation; inhibition, % at 10 µM; 0.31% of 340,000 active; AID 504490, 2011;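 active means inhibition above a set limit, near 3 SD of compounds lacking own fluorescence, cut at about 54% in these data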;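 further: plate controls were DMSO wells for no effect and 5 µM unlabelled arrestin peptide for full effect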
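System: GST-AP2 R879A glutathione beads. Medium: PBS with 0.05% Tween 20 and 0.1% BSA. Also added: FITC-arrestin peptide, 50 nM. Incubation: 12 min plus 1 h, RT. Measured by: high-throughput flow cytometry of beads, ex 488, em 535 nm. Evaluation: percent drop in bead-associated FITC signal.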
MEKK3 PB1 HTS – modulators of MEKK3-MEK5 PB1 binding, primary screen, biochemical, wildtype MEKK3, multiplex bead flow cytometry, Alexa488-MEK5; Mitogen-activated protein kinase kinase kinase 3 (Homo sapiens), Q99759; bead-based flow cytometry, Alexa488-MEK5 binding to MEKK3; actives lie on both sides; 0 = blocked by unlabeled MEK5, 100 = vehicle; binding response (% of control), % at 10 µM; 1.4% of 290,000 active; AID 1529, 2009;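 active means binding response more than 3 SD above or below the average of its plate-row segment, actives on both sides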;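 further: Alexa488 bead fluorescence after subtracting the streptavidin-only scavenger bead signal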
Target sequence (Q99759 whole entry, looked up): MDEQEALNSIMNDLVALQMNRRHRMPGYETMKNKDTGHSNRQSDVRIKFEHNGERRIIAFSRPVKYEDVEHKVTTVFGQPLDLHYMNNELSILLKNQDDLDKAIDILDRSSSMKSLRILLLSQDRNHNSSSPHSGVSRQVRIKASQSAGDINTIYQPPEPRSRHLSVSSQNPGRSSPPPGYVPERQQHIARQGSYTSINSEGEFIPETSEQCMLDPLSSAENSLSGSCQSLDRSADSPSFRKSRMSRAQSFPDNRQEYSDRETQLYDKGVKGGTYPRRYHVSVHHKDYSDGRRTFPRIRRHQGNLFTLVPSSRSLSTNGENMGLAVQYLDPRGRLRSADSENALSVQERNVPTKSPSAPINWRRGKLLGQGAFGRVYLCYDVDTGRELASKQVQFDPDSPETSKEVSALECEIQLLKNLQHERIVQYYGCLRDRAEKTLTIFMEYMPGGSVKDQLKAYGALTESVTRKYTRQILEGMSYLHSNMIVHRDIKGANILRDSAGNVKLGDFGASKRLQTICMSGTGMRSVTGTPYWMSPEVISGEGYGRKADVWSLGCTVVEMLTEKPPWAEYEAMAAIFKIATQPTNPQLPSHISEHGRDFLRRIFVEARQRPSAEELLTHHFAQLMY
MEKK2wt confirm – modulators of MEK5 binding to wildtype MEKK2, confirmation, biochemical, single concentration, multiplex bead flow cytometry. Alexa488-MEK5 binding to MEKK2 WT; actives lie on both sides. binding response (% of control), % at 10 µM. AID 1892, 2009. 2.4% of 5,900 active. shares compounds with MEKK3 PB1 HTS; in the data active means binding response below about 16% or above about 210%; inactive means in between
MEKK2mut-MEK5 – mutant MEKK2 PB1-MEK5 binding signal retest – biochemical, single concentration, multiplex bead flow cytometry, confirmation; shares compounds with MEKK3 PB1 HTS; Alexa488-MEK5 binding to MEKK2 mutant; percent response, % at 10 µM; 2% of 5,900 active; in the data active means percent response mostly above about 71%, no sharp cut-off; inactive means mostly below about 38%;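 further: higher means compound restores mutant binding toward wildtype level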
MEKK3-MEK5 inh – MEKK3 wild-type PB1 binding to MEK5, inhibitors, confirmation, biochemical, bead multiplex flow cytometry, single concentration, wildtype | shares compounds with MEKK3 PB1 HTS | Alexa488-MEK5 binding to MEKK3; stronger effect = lower value | binding response (% of control), % at 10 µM | 1.8% of 5,900 active | AID 1894, 2009;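 active means binding response below 72% of control, or above a set upper limit, though filed actives all read lower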;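 further: 100% = DMSO only wells and 0% = binding blocked by excess unlabeled MEK5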
An asterisk follows results filed as active; [ ] = dose if it differs, or a comment.

Results for CCCCOC(=O)c1ccc(NC(=O)c2ccccc2OC)cc1 ?
MEKK2 mut-MEK5: 2; MEKK2wt PB1 HTS: 118; Arr AP2 block: -5; MEKK3 PB1 HTS: 136*; MEKK2wt confirm: 103; MEKK2mut-MEK5: 2; MEKK3-MEK5 inh: 106

Results for O=C(COc1ccc(Br)cc1CNCCc1ccccc1)NCc1ccccc1 ?
MEKK2 mut-MEK5: 6; MEKK2wt PB1 HTS: 145*; Arr AP2 block: 4; MEKK3 PB1 HTS: 100; MEKK2wt confirm: 150; MEKK2mut-MEK5: 35; MEKK3-MEK5 inh: 112

How did O=C(NCc1nc2ccccc2[nH]1)C1=C[C@H](C2CCCCC2)C[C@H](OCCCCO)O1 do in these assays?
MEKK2 mut-MEK5: 2; MEKK2wt PB1 HTS: 103; Arr AP2 block: -9; MEKK3 PB1 HTS: 103

What do the screens show for `CCN(C(=O)COC(=O)c1cnc(C)cn1)C1CCCCC1`?
MEKK2 mut-MEK5: -17; MEKK2wt PB1 HTS: 2.0*[inhibitor]; Arr AP2 block: 14; MEKK3 PB1 HTS: 1.0*[inhibitor]; MEKK2wt confirm: 99; MEKK2mut-MEK5: -5; MEKK3-MEK5 inh: 99

How did CN(C)CCCN(C(=O)c1ccc(Br)s1)c1nc2cc3c(cc2s1)OCO3 do in these assays?
MEKK2 mut-MEK5: 7; MEKK2wt PB1 HTS: 128; Arr AP2 block: 0; MEKK3 PB1 HTS: 99

What do the screens show for `Cn1c(=O)c([N+](=O)[O-])c(NCCc2ccccc2)c2ccccc21`?
MEKK2 mut-MEK5: 1; MEKK2wt PB1 HTS: 106; Arr AP2 block: 7; MEKK3 PB1 HTS: 129*; MEKK2wt confirm: 105; MEKK2mut-MEK5: 5; MEKK3-MEK5 inh: 107

What do the screens show for `Cc1cc(Cl)ccc1OCCCC(=O)OCC(=O)Nc1cccc(S(N)(=O)=O)c1`?
Arr AP2 block: -7

How did O=C(CC(=O)Nc1ccccc1[N+](=O)[O-])Nc1ccccc1[N+](=O)[O-] do in these assays?
MEKK2 mut-MEK5: 2; MEKK2wt PB1 HTS: 105; Arr AP2 block: -3; MEKK3 PB1 HTS: 106

Results for Cc1ccc(S(=O)(=O)N2CCN(CC(=O)N/N=C\c3ccncc3)CC2)cc1 ?
MEKK2 mut-MEK5: 1; MEKK2wt PB1 HTS: 103; Arr AP2 block: 4; MEKK3 PB1 HTS: 103

Results for CCc1ccc2[nH]c(=O)c(CN(CCCN3CCOCC3)C(=O)Nc3ccccc3)cc2c1 ?
MEKK2 mut-MEK5: 8; MEKK2wt PB1 HTS: 103; Arr AP2 block: -5; MEKK3 PB1 HTS: 93

Results for CC12CCC(=O)N1C(C(=O)Nc1nnc(SCc3ccccc3F)s1)CS2 (configuration not stated) ?
MEKK2 mut-MEK5: 5; MEKK2wt PB1 HTS: 106; Arr AP2 block: 1; MEKK3 PB1 HTS: 104

How did CC(Sc1nc2ncc(Cl)cc2[nH]1)C(=O)NC1(C#N)CCCCC1 (configuration not stated) do in these assays?
Arr AP2 block: -3

Results for Cc1ccc(N(CC(=O)NCc2ccc(Cl)cc2)S(C)(=O)=O)cc1 ?
MEKK2 mut-MEK5: 3; MEKK2wt PB1 HTS: 103; Arr AP2 block: -10; MEKK3 PB1 HTS: 106

What do the screens show for `O=S(=O)(NC1CCCCC1Nc1ccccc1)c1ccccc1` (configuration not stated)?
MEKK2 mut-MEK5: 0; MEKK2wt PB1 HTS: 104; Arr AP2 block: 0; MEKK3 PB1 HTS: 128*; MEKK2wt confirm: 80; MEKK2mut-MEK5: -18; MEKK3-MEK5 inh: 71*

How did COc1ccc(Cl)cc1NC(=S)N1CCC(c2ccc(C)cc2)C1 (configuration not stated) do in these assays?
MEKK2 mut-MEK5: 4; MEKK2wt PB1 HTS: 103; Arr AP2 block: -9; MEKK3 PB1 HTS: 106

Results for Cc1c(O)ccc2c(CC(=O)N[C@@H](Cc3ccccc3)C(=O)O)cc(=O)oc12 ?
MEKK2 mut-MEK5: 8; MEKK2wt PB1 HTS: 107; Arr AP2 block: 22; MEKK3 PB1 HTS: 108

How did CCOC(=O)c1ccc(NC(=S)Nc2ccc(C)cc2)cc1 do in these assays?
MEKK2 mut-MEK5: 1; MEKK2wt PB1 HTS: 98; Arr AP2 block: 14; MEKK3 PB1 HTS: 104

What do the screens show for `O=C(O)C(Cc1ccccc1)N1C(=O)/C(=C/C=C/c2ccco2)SC1=S` (configuration not stated)?
MEKK2 mut-MEK5: -16; MEKK2wt PB1 HTS: 40*[inhibitor]; Arr AP2 block: 1; MEKK3 PB1 HTS: 37*[inhibitor]; MEKK2wt confirm: 89; MEKK2mut-MEK5: -5; MEKK3-MEK5 inh: 97

How did Cc1ccc(S(=O)(=O)NCCC(=O)NCCN2CCCCCC2)cc1 do in these assays?
MEKK2 mut-MEK5: 54*; MEKK2wt PB1 HTS: 227*; Arr AP2 block: 29; MEKK3 PB1 HTS: 102; MEKK2wt confirm: 138; MEKK2mut-MEK5: 7; MEKK3-MEK5 inh: 80

How did COc1ccc(C)cc1Nc1n[n+](-c2ccccc2)c(-c2ccc(N(C)C)cc2)s1 do in these assays?
MEKK2 mut-MEK5: 46*; MEKK2wt PB1 HTS: 142*; Arr AP2 block: 22; MEKK3 PB1 HTS: 105; MEKK2wt confirm: 155; MEKK2mut-MEK5: 34; MEKK3-MEK5 inh: 109

Results for O=C(Nc1ccccc1)c1cccc(C(F)(F)F)c1 ?
MEKK2 mut-MEK5: 1; MEKK2wt PB1 HTS: 108; Arr AP2 block: 4; MEKK3 PB1 HTS: 144*; MEKK2wt confirm: 104; MEKK2mut-MEK5: 1; MEKK3-MEK5 inh: 105

Results for COc1cccc2[nH]c3c(N4CCc5ccccc5C4)ncnc3c12 ?
MEKK2 mut-MEK5: 26; MEKK2wt PB1 HTS: 147*; MEKK3 PB1 HTS: 103; MEKK2wt confirm: 152; MEKK2mut-MEK5: 26; MEKK3-MEK5 inh: 108

What do the screens show for `CCOC(=O)C1=C(COC(=O)CNC(=O)c2ccccc2F)NC(=O)NC1C` (configuration not stated)?
Arr AP2 block: 27

Results for c1ccc2c(c1)CCN(c1nc(CN3CCOCC3)nc3sc4c(c13)CCCC4)C2 ?
MEKK2 mut-MEK5: 3; MEKK2wt PB1 HTS: 107; Arr AP2 block: 45; MEKK3 PB1 HTS: 135*; MEKK2wt confirm: 110; MEKK2mut-MEK5: 3; MEKK3-MEK5 inh: 104

Screening results as filed in PubChem.
